Source: PubChem BioAssay
C2C12 statin = suppressors of simvastatin-induced myotoxicity in C2C12 myotubes | ATP luminescence, 48 h; scaled: DMSO 0, geranylgeraniol control 100 | hit rate 0.78% among 330,000 | rescue of ATP level, % at 7.49 µM;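 active means mean ATP rescue above about 67%, or every replicate alone reaching that limit, limit read from the data, passing the limit was not always enough; inconclusive means no clear call, values can overlap the other calls; inactive means mean under the limit and some replicate under it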;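 further: myotubes were challenged with 10 µM simvastatin during compound exposure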
DENV2 CPE = inhibitors of DENV2 cytopathic effect | DENV2-infected cells, cytopathic effect rescue, plate reader | CPE inhibition, % at 9.99 µM | hit rate 1.7% among 350,000; in the data active means CPE inhibition above about 20%, passing the limit was not always enough; inconclusive means no clear call, values can overlap the other calls; tested in BHK-21 cells;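 further: 0% = median of neutral control wells and 100% = median of positive control wells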
E-sel inducer = E-selectin induction on HUVECs; P16581; activation, % at 7.58 µM; hit rate 0.37% among 260,000; HUVEC E-selectin immunofluorescence imaging; normalized: neutral wells 0, TNF-alpha wells 100; AID 686992;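 active means mean E-selectin-positive cell signal at least 10% of the positive control, reached in at least 60% of replicates, without over 20% cell loss; inconclusive means no rule given, readout overlaps actives, possibly toxicity-flagged; inactive means the rest, including those meeting only one limit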
Target sequence (P16581 whole entry, looked up): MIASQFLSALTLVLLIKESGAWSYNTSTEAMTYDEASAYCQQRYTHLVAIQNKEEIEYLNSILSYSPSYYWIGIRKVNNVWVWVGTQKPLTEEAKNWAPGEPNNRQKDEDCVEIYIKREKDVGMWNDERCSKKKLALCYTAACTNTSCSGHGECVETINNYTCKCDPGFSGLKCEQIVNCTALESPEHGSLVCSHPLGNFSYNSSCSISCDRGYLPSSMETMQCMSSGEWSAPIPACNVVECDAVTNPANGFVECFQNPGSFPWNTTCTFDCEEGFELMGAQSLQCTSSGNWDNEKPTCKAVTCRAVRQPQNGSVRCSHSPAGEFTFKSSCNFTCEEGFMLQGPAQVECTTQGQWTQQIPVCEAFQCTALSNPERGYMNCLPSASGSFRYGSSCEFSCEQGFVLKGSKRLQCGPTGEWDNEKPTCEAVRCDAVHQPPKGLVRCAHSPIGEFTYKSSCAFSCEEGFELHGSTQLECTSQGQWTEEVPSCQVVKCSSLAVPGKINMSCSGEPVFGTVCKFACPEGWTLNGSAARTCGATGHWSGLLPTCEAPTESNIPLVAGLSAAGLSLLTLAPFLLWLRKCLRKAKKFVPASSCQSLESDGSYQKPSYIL
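Test system – human umbilical vein endothelial cells (HUVEC), E-selectin induction · Input – 3,000 HUVEC seeded per well · Buffer or medium – EGM-2, gelatin · Compound dosing – single-point compound dose · Detection – immunofluorescence imaging · Measure – percent E-selectin-positive cells · Controls – TNF-alpha high, DMSO low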
* = called active by the depositor; ? = inconclusive; . = no result shown. Shown are actives, neighbours in structure and some others; about 2.2% of the full set was active somewhere.

SMILES	C2C12 statin	DENV2 CPE	E-sel inducer
C[C@@H]1CCCCO[C@@H](CN(C)S(=O)(=O)c2ccc(F)cc2)[C@H](C)CN([C@@H](C)CO)C(=O)c2cc(NC(=O)Nc3ccc(C(F)(F)F)cc3)ccc2O1	.	2	.
C[C@@H]1CCCCO[C@@H](CN(C)C(=O)c2ccccc2)[C@@H](C)CN([C@@H](C)CO)C(=O)c2cc(NS(=O)(=O)c3ccc(Cl)cc3)ccc2O1	.	21*	0
C[C@@H]1CN([C@H](C)CO)C(=O)c2cc(C#CCN(C)C)cnc2O[C@H]1CN(C)C(=O)c1cccnc1	10	-4	0
COc1ccc(NC(=O)Nc2ccc3c(c2)CC(=O)N([C@@H](C)CO)C[C@H](C)[C@@H](CN(C)C(=O)Nc2cccc4ccccc24)O3)cc1	20	9	0
CC(C)(CN1CCN(Cc2ccccc2)CC1)NS(=O)(=O)c1ccc(Cl)cc1	6	30*	0
C[C@H](CO)N1C[C@H](C)[C@@H](CN(C)C(=O)Nc2ccccc2)Oc2c(NC(=O)NC3CCCCC3)cccc2C1=O	1	64*	0
C[C@@H]1CCCCO[C@@H](CN(C)S(=O)(=O)c2ccc(F)cc2)[C@H](C)CN([C@@H](C)CO)C(=O)c2cc(NC(=O)CCCN(C)C)ccc2O1	.	21*	0
C[C@H]1CN([C@@H](C)CO)C(=O)c2cc(NC(=O)CCCCCC(=O)Nc3ccccc3N)ccc2O[C@H]1CN(C)C(=O)NC1CCCCC1	.	.	0
CC(C)NC(=O)Nc1cccc2c1O[C@@H](CN(C)Cc1ccc(Cl)c(Cl)c1)[C@H](C)CN([C@H](C)CO)C2=O	33	1	12
Cc1ccc(S(=O)(=O)NCC[C@@H]2CC[C@H](NC(=O)C3CCOCC3)[C@@H](CO)O2)cc1	13	17	0
CN1c2ccc(-c3ccc(C#N)cc3)cc2[C@H]2[C@H](CCN2S(=O)(=O)c2cccc(F)c2)[C@H]1CO	-12	4	1
Cc1ccc(S(=O)(=O)N(C)C[C@@H]2OCCCC[C@H](C)Oc3ccc(NC(=O)CCCN(C)C)cc3C(=O)N([C@H](C)CO)C[C@@H]2C)cc1	.	-3	.
COCCOc1cc(-n2ccnc2SC)c(Cl)cc1Cl	92*	.	.
CC(=O)N1[C@@H]2CN(S(=O)(=O)c3ccc(F)cc3)c3ccccc3[C@@H]2[C@@H]1CO	-13	4	1
O=c1[nH]c2cc(Cl)c(Br)cc2o1	-1	157*	.
O=C(Cc1cccnc1)N[C@H]1CC[C@@H](CCNS(=O)(=O)c2ccccc2Cl)O[C@@H]1CO	9	.	0
O=C(C[C@@H]1C=C[C@@H](NC(=O)CN2CCOCC2)[C@H](CO)O1)NCCc1ccncc1	.	2	0
CO[C@@H]1CC[C@H]2CCN(C)C(=O)[C@H](C)N(C)C(=O)c3cc(C#N)ccc3OC[C@@H]1O2	-1	3	0
Cc1ccc(N2CC(C(=O)Nc3ccc(N(C)C)cc3)CC2=O)cc1C (configuration not stated)	148*	.	.
C[C@@H]1CN([C@@H](C)CO)C(=O)c2cccc(N(C)C)c2O[C@@H]1CN(C)CC1CC1	-17	4	0
CO[C@@H]1CN(C)C(=O)c2cc(NC(=O)C3CCC3)ccc2OC[C@@H](C)NC[C@H]1C	-10	-5	0
COc1ccc(NC(=O)Nc2ccc3c(c2)C(=O)N([C@H](C)CO)C[C@H](C)[C@H](CN(C)C(=O)Nc2ccc(OC)cc2)OCCCC[C@@H](C)O3)cc1	.	0	1
COc1ccc(S(=O)(=O)N2CCCC2C(=O)NCC(=O)Nc2cccc(Cl)c2C)cc1 (configuration not stated)	14	70*	.
O=C(NCC[C@@H]1CC[C@H](NS(=O)(=O)c2cccc(F)c2)[C@H](CO)O1)C1CCC1	5	-4	-1
C#CCOCCOCCOCCNc1nc(N2CCN(C(=O)CCCCCCCCCCNC(=O)Cn3cc(CCCCCN)nn3)CC2)nc(N2CCN(C(=O)CCCCCCCCCCNC(=O)[C@@H]([C@H](C)O)n3cc(C)nn3)CC2)n1	-10	.	.
SMILES	C2C12 statin	DENV2 CPE	E-sel inducer
COc1ccc(S(=O)(=O)Nc2ccc3c(c2)C(=O)N([C@H](C)CO)C[C@H](C)[C@H](CN(C)Cc2ccncc2)OCCCC[C@H](C)O3)cc1	.	48*	0
CC1(C(=O)Nc2cccc(OC(F)(F)F)c2)Cc2c(-c3cccc(C(N)=O)c3)ccnc2O1 (configuration not stated)	-9	21*	0
CCC(=O)Nc1ccc2c(c1)OC[C@H](C)N(Cc1ccccc1OC)C[C@H](C)[C@@H](OC)CN(C)C2=O	.	9	0
CC(=O)Nc1ccccc1OCCCN1CCC(C(O)(c2ccccc2)c2ccccc2)CC1	.	4	1
CCS(=O)(=O)NCC[C@@H]1CC[C@@H](NC(=O)C2CC2)[C@@H](CO)O1	.	46*	0
Cc1ccc(-c2nnn(CC(=O)N(c3ccc(F)cc3)C(C(=O)NC(C)(C)C)c3ccco3)n2)o1 (configuration not stated)	83*	.	.
O=C(C[C@H]1C[C@@H]2c3cc(NC(=O)C4CCOCC4)ccc3O[C@@H]2[C@H](CO)O1)NCc1cccc(F)c1	-2	-1	0
OCC[C@H]1C[C@@H](O)[C@H](O)[C@@]2(CCCO2)O1	.	59*	0
CCN(C(=O)CSc1nncn1-c1ccccc1)C1CCS(=O)(=O)C1 (configuration not stated)	-12	85*	.
CCOC(=O)C(=C1Nc2ccccc2N1)n1c(-c2ccco2)nc2ccccc21	.	-22	1
CCOc1ccc(-c2noc(CCC(=O)NC)n2)cc1OCC	95*	.	.
CCCN(CCC)C(=O)Cn1c(=O)n(CCCCC(=O)NC2CCCC2)c(=O)c2ccccc21	97*	.	.
CNC[C@@H]1OCCCC[C@H](C)Oc2ccc(NC(=O)CCC(F)(F)F)cc2C(=O)N([C@H](C)CO)C[C@H]1C	19	10	0
Cc1cc(C)c(C)c(S(=O)(=O)N2CCN(c3ccccn3)CC2)c1C	3	-4	1
CCC(Sc1nc(C)cc(C)n1)C(=O)NC1=NN=C(c2ccc(C)cc2)CS1 (configuration not stated)	83*	-7	.
COc1ccc(-c2cnc3c(c2)C(=O)N([C@H](C)CO)C[C@H](C)[C@H](CN(C)S(=O)(=O)c2cccc(OC)c2)O3)cc1	36	.	0
O=C(OCC(=O)N1CCN(C(=O)c2ccco2)CC1)c1ccccc1OCc1ccc(Cl)cc1	133*	.	.
CO[C@@H]1CN(C)C(=O)c2cc(NC(=O)Nc3ccccc3)ccc2OC[C@H](C)N(C(C)=O)C[C@@H]1C	0	-3	0
COc1cccc(C(=O)NNC(=O)C2CC(C)=C(C)CC2C(=O)O)c1 (configuration not stated)	99*	.	.
NC(c1csc(Nc2cc(NCc3ccco3)ncn2)n1)c1ccccc1Cl (configuration not stated)	-31	69*	0
COc1cc(/C=C(/C(=O)c2cccs2)c2nc3ccccc3[nH]2)ccc1O	7	.	.
O=C1NC[C@@H](CCCCN2CCN(Cc3ccccc3)C(=O)C2=O)N(CC2CCCCC2)C1=O	.	-6	.
COc1ccc(NC(=O)Nc2ccc3c(c2)C(=O)N(C)C[C@@H](OC)[C@H](C)CN[C@H](C)CO3)cc1	-7	.	0
Cc1cc(F)ccc1-c1cc(C(=O)NCc2ccc(C(F)(F)F)cc2)[nH]n1	7	7	4
CCOC(=O)c1c(NC(=O)c2ccncc2)sc(C)c1C	.	-2	.
CCCN1C[C@H](C)[C@@H](OC)CN(C)C(=O)c2ccc(NC(=O)c3cccc(OC)c3)cc2OC[C@H]1C	-10	20	0
O=C1NC[C@H](CCCCN2C[C@H](Cc3ccc(O)cc3)N(CCC3CCCCC3)C(=O)C2=O)N(CC2CCCCC2)C1=O	.	7	-1
C[C@@H]1CCCCO[C@H](CN(C)C(=O)c2ccncc2)[C@@H](C)CN([C@H](C)CO)C(=O)c2cc(NC(=O)Cc3ccccc3)ccc2O1	-27	1	.
CCCCNC(=O)c1ccc(CS(=O)(=O)c2cccc(C(F)(F)F)c2)o1	144*	.	.
